# ABCG2 block = inhibitors of human ABCG2 transporter, ABCB1 counter-screen; 0.1% of 190,000 active; Q9UNQ0; inhibition, % at 6.6 µM; IgMXP3 cells, JC-1 efflux, flow cytometry;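 active means inhibition above 80%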;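 further: 0% = DMSO and 100% = nicardipine control wells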
# Target sequence (Q9UNQ0 whole entry, looked up): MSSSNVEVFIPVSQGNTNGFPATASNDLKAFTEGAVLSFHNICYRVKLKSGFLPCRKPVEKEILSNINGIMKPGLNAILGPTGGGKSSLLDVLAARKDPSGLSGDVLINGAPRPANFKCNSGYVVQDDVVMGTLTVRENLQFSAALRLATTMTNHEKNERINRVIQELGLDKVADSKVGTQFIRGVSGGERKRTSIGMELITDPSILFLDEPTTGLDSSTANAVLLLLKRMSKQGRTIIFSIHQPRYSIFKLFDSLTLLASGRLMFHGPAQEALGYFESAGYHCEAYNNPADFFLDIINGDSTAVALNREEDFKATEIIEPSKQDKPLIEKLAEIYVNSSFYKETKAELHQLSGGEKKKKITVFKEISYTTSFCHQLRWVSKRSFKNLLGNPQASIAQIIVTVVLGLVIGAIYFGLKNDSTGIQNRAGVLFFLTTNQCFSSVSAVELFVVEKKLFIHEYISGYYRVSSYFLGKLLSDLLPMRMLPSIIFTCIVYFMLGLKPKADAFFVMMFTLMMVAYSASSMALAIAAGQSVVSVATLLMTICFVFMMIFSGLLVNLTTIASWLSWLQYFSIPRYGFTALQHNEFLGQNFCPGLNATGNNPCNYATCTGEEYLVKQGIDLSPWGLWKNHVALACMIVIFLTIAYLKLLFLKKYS
#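 Test system: IgMXP3 (ABCG2) plus far-red-tagged CCRF-Adr (ABCB1) cells / Amount: 3 million cells/mL in well / Reagent: JC-1 transporter substrate / Timing: 10 min compound exposure, 25 °C / Signal: flow cytometry, 530 nm JC-1 signal / Read-out: percent efflux inhibition, scaled nicardipine 100% to DMSO 0% / Benchmarks: nicardipine as high control, DMSO as low control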
# KCC2 mod = modulators of human KCC2 chloride dependent transport; Q9H2X9; AID 1456; B-score of Tl+ flux slope (higher = more flux/activation; lower = inhibition) at 10 µM; 2.2% of 190,000 active; KCC2 cells, thallium flux FluoZin-2 fluorescence;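 active means thallium flux slope and its plate-corrected score both differing from the plate sample mean at a set confidence after two filtering rounds, in either direction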;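 further: slope of fluorescence scaled to starting intensity during 10 to 20 s after thallium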
# ABCB1 block = blocks JC-1 efflux by human ABCB1 transporter. P08183. CCRF-Adr cells, flow cytometry. inhibition, % at 6.6 µM. 0.067% of 190,000 active; in the data active means inhibition above about 40%;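 further: 0% = vehicle and 100% = reference inhibitor; higher value means more JC-1 retained so stronger ABCB1 efflux block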
# ROMK mod = modulates human ROMK potassium channel activity; Tet-inducible ROMK, thallium flux fluorescence; actives lie on both sides; B-score at 10 µM; 2% of 130,000 active;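 active means signal ratio slope over the read window, or its plate-corrected B-score, at least 3 SD from the plate mean, either direction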;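 further: B-score of the F/F0 ratio slope over 7 to 12 s after thallium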
# PMI act satM6P = activators of human phosphomannose isomerase at near-saturating mannose 6-phosphate; P34949; coupled PMI enzyme assay, resazurin fluorescence, 20 min; active compounds read high; 1 = untreated enzyme, 0 = substrate-free blank; activation factor at 20 µM; 0.34% of 190,000 active; AID 1216;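 active means activation factor of 2 or more at 20 µM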
#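 Test system: human phosphomannose isomerase with PGI, G6PDH, diaphorase coupling enzymes; amount: 15 ng/mL PMI; incubation: enzyme reaction with compound 20 min at room temperature; technique: resorufin fluorescence (Ex 544/Em 590 nm) from resazurin via diaphorase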
# PMI act = increases human mannose-6-phosphate isomerase activity | P34949 | purified human PMI, coupled resazurin fluorescence, 20 min; active compounds read high; 1 = vehicle control, 0 substrate-free wells | activation factor at 20 µM | 0.005% of 190,000 active;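 active means activation factor of 2 or more at 20 µM, relative to plate controls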
# The depositor's hits bear a star; . = no result given. Shown are actives, neighbours in structure and some others; about 3.3% of the full set was active somewhere.
SMILES,ABCG2 block,KCC2 mod,ABCB1 block,ROMK mod,PMI act satM6P,PMI act
Cc1ccc(C)n1-c1ccc(C(=O)NN=C2CCCC2)cc1,-0.7,0.265,-0.3,-0.0536,0.9,1
COC(=O)c1sc(NC(=O)c2ccco2)nc1C,-2.4,0.588,-2.3,.,0.9,0.9
COc1cccc(C(=O)N2N=C(c3ccccc3)CC2(O)C(F)(F)F)c1 (centres undefined),17.3,3.82,0.1,-0.922,0.9,1
CCOCCCNc1nc(C)nc2c1nnn2Cc1c(F)cccc1Cl,4.4,0.00206,0.6,0.438,1,1
Cc1ccccc1C(=O)NNC(=O)C(=O)Nc1cccc(Cl)c1C,1.3,45.5*,-0.1,.,0.9,1
Cc1cccc(OCC(=O)Nc2ccccc2N2CCCCC2)c1,1.2,.,0.2,0.498,0.8,0.8
COc1ccc2[nH]c(=O)c(CN(C(C)=O)C3CCCCC3)cc2c1,0.3,.,0.1,0.471,1,1.2
O=c1c2ccccc2[nH]c(=S)n1C1CCCCC1,.,68.7*,.,.,0.9,0.9
COc1cc(/C=C2/SC(=S)NC2=O)ccc1OS(=O)(=O)c1ccc(C)cc1,-4.9,80.2*,-1.2,-1.82,0.8,0.6
Cc1c(-c2ccccc2)sc2nc[nH]c(=S)c12,-0.6,90*,-0.1,4.86*,1.1,1.2
C/C(=N\Nc1ccc(Cl)c(C(=O)O)c1)c1ccc2c(c1)OCO2,3.9,-1.18,0.5,-0.0362,2.8*,1.9
CCSc1nnc(-c2ccccc2SC)o1,4.0,0.0258,0.2,-0.137,2.1*,1.8
CC(CCCC(C)(C)O)NCc1cn[nH]c1-c1ccc2c(c1)OCO2 (centres undefined),-0.7,.,-0.7,-0.0666,0.9,0.9
O=S(=O)(c1ccc(N=C2NN=C(c3cc(F)ccc3F)CS2)cc1)N1CCOCC1,-1.6,-1.56,-0.6,0.936,2.3*,1.7
NC(=O)CSc1nnc(-c2ccc3c(c2)OCO3)o1,-3.4,-0.65,-0.2,.,1,1
CCCCn1c(=O)[nH]c(=O)c2c1nc(-c1ccc(C#N)cc1)n2C1CCCC1,.,-1.14,.,0.122,1,1
CC1=Nc2ccccc2/C1=C/c1sc(=S)n(-c2cccc(C(=O)O)c2)c1O,-2.9,-3.91*,0.1,-4.57*,0.7,0.9
Cc1cccc(NC(=S)NCc2ccc3c(c2)OCO3)c1,0.7,-1.34,0.0,.,1,1
CCOc1ccc(C(=O)NCC(=O)OCC(=O)N2CCCCC2)cc1,0.0,0.472,-0.1,0.946*,1,1
O=C(CSc1nnc(-c2ccccc2)o1)NC1CCS(=O)(=O)C1 (centres undefined),1.1,0.738,-1.0,.,0.9,1
O=[N+]([O-])c1ccc(-c2cn(-c3ccccc3)c(=S)[nH]2)cc1,12.0,3.53,-0.1,.,1.1,1
CCn1cc2c(c1-c1cccc(C)c1)c(=O)n(C)c(=O)n2C,18.2,0.127,0.5,.,2.1*,1.5
O=C(O)c1cccc(N/N=C/c2cccnc2)c1,3.8,1.43,1.1,-0.031,2.5*,2*
Cc1ccc(CNC(=O)CSc2c3c(nc4ccc(Cl)cc24)CCCC3)o1,76.0,4.79*,4.6,-2.53*,0.9,0.8
CCOC(=O)NNC(=O)NCCCCCCNC(=O)NNC(=O)OCC,.,0.147,.,0.108,.,.
SMILES,ABCG2 block,KCC2 mod,ABCB1 block,ROMK mod,PMI act satM6P,PMI act
O=C1OC(c2ccc3c(c2)OCO3)N(C(=O)c2ccc(Cl)c(Cl)c2)c2ccccc21 (centres undefined),12.6,-0.129,1.8,0.533*,1,0.9
O=c1nc(-c2ccccc2)c2ccccc2[nH]1,5.8,-0.46,-0.2,.,0.9,0.9
CC(=O)Nc1ccc(Cc2ccncc2)cc1,0.5,-0.0102,-0.4,.,1,1
CN(C)CCCN1C(=O)c2oc3ccccc3c(=O)c2C1c1cccs1 (centres undefined),0.3,7.34*,0.2,.,0.9,0.9
O=C(Nc1ccc2snnc2c1)Nc1cccc2ccccc12,0.9,.,0.2,-0.0248,0.8,0.8
Cc1sc(N/N=C/c2cccnc2)nc1-c1ccc(Cl)cc1,0.3,.,0.0,.,1.1,0.9
Cn1cc(/C=C2\SC(=S)N(NC(=O)c3ccccc3Cl)C2=O)c2ccccc21,2.1,-5.29*,0.7,-0.324,0.9,0.8
O=c1c2cc(Br)ccc2nc(-c2cccc(C(F)(F)F)c2)n1O,5.1,24.2*,0.0,3.69*,1,1
Cc1ccc(OCC(=O)NC(=S)Nc2cccc(C)n2)cc1,-1.7,8.41*,-0.4,0.245,1.1,1
CSc1cccc(-n2cc(-c3ccc4c(c3)OCO4)[nH]c2=O)c1,-1.5,1.16,-0.4,.,2.1*,1.5
O=C1CCCC(=O)C1=Cc1c[nH]c2ccccc12,1.6,-2.05,0.1,-4.12*,1,1
Cc1cc(Br)cnc1NC(=S)Nc1ccc(F)cc1F,3.0,1.69,0.9,1.34,0.9,0.8
Cc1cc2nnc(SCC(=O)N3C(C)CCCC3C)n2c(N)n1 (centres undefined),-0.2,.,-0.1,.,0.9,0.8
COc1ccc2nc(N3C(=O)/C(=C/c4ccccc4)NC3=S)sc2c1,-9.2,75.5*,-1.2,.,0.9,0.9
O=C(N/N=C\c1cc(Br)c(Br)o1)c1cncc(Br)c1,1.0,16.3*,0.0,.,0.9,0.9
CCN(CC)c1cnn(C/C(=N\OC)c2ccc(Cl)cc2)c(=O)c1Br,12.0,-3.7*,2.2,.,0.9,0.8
CC1(C)OC1COc1c2ccoc2cc2oc(=O)ccc12 (centres undefined),1.1,-1.51,0.4,0.379,0.9,0.9
CCc1ccc(S(=O)(=O)NC(=S)Nc2ccccc2)cc1,-1.6,1.26,0.7,0.583,0.9,0.5
O=C(NCc1cccs1)c1nc2c(nnn2Cc2ccccc2Cl)c(=O)[nH]1,-0.6,-2.72*,0.0,.,1,1
CS/C(=N\S(=O)(=O)c1cccs1)NC(=O)CSc1nc2ccccc2s1,-1.9,-2.22,-0.3,.,2.4*,1.7
Cc1ccc(C2=NNC3(CCOC(C)(C)C3)S2)cc1 (centres undefined),-1.3,25.1*,-0.3,2.51*,1.1,1
O=C1CCN(C(=O)Nc2cccc(Cl)c2)N1,6.4,-0.297,0.9,.,1.5,1.2
CC1CCC2(CC1)NC(=S)N(C(C)(C)C)N2 (centres undefined),.,1.09,.,.,.,.
Cc1ccc(N/N=C/c2ccc(N3CCOCC3)cc2)cc1C,3.3,.,0.2,.,2*,1.2
O=C(c1ccc2snnc2c1)N1CCSCC1,14.7,.,1.0,0.00216,2.6*,1.8
CC/C(=N/Nc1ccccc1C)c1cnnc(SC)n1,0.4,.,0.1,-1.31,2.3*,1.5
